Assay results reported in ChEMBL document CHEMBL4138113, “Novel propanamides as fatty acid amide hydrolase inhibitors” (Eur J Med Chem, 2017).
Active and inactive are the calls of the source.

What was measured:
[1] = target: T1, Fatty-acid amide hydrolase 1 (Rattus norvegicus, UniProt P97612); test: Competitive inhibition of rat brain FAAH using [3H]AEA as substrate after 10 mins by Dixon plot analysis
T1 sequence (P97612 whole entry): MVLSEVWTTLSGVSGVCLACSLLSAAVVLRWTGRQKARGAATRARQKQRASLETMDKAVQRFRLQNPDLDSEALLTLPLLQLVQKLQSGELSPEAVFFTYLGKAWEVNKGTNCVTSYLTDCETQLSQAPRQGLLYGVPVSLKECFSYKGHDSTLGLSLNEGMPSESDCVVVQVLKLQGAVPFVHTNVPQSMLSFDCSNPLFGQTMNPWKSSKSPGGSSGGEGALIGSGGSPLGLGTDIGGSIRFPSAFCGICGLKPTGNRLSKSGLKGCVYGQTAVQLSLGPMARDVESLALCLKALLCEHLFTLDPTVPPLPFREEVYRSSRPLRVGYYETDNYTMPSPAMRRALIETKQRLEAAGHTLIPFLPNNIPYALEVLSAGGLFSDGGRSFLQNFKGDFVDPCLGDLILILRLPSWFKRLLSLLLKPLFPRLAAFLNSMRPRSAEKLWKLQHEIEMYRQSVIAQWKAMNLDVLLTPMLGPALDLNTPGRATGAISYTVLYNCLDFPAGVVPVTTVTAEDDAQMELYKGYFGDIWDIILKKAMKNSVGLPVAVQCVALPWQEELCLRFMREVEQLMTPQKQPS
Method in brief: (§1)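 Kinetic study in rat brain homogenate (1 µg protein per assay). [3H]AEA hydrolysis ran for 10 min at 37 °C in Tris-EDTA buffer, pH 7.4, with the AEA:fatty acid-free BSA ratio held at 1:~4.5 across substrate levels. Radioactivity was measured by charcoal separation and scintillation counting. Data were fitted to competitive, mixed-type and non-competitive models, and the best model was chosen by Akaike's criterion.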

[2] = target: Fatty-acid amide hydrolase 1 (Homo sapiens, UniProt O00519, T488A); test: Inhibition of FAAH T488A mutant (unknown origin) expressed in human HeLa cells using [3H]AEA as substrate after 2 hrs by liquid scintillation counting analysis; type: cell-based
Fatty-acid amide hydrolase 1 (Homo sapiens, UniProt O00519, T488A), sequence (O00519 whole entry T488A): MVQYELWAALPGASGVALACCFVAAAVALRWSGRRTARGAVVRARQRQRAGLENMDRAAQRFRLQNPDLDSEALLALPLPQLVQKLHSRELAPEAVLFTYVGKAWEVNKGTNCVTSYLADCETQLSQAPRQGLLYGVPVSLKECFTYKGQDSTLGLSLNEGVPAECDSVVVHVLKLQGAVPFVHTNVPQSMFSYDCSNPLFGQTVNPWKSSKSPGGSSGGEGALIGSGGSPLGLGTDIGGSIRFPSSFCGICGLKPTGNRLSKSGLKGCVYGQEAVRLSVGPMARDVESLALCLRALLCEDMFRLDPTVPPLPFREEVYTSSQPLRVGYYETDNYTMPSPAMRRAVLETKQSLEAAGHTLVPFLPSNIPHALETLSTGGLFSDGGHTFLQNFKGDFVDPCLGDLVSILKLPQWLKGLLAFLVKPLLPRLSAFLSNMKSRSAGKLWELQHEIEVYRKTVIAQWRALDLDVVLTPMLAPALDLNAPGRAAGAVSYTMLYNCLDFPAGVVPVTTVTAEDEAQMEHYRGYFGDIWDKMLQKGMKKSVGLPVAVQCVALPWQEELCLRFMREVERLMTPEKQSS

[3] = target: T2, Fatty-acid amide hydrolase 1 (Rattus norvegicus) (UniProt P97612); test: Inhibition of rat brain FAAH using [3H]AEA as substrate after 10 mins in presence of N-(3-Methylpyridin-2-yl)-2-(4-((2-(trifluoromethyl)pyridin-4-yl)amino)phenyl)propanamide by liquid scintillation counting analysis
T2 sequence (whole entry): T1 sequence (P97612 whole entry)
Method in brief: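 Rat (Wistar or Sprague-Dawley) brain homogenate without cerebella, washed and pre-incubated 15 min at 37 °C to clear endogenous substrate. Compound (in ethanol or DMSO) was mixed with 1 µg protein on ice in 10 mM Tris-HCl, 1 mM EDTA, pH 7.4. Reaction used 0.5 µM [3H]AEA with fatty acid-free BSA for 10 min at 37 °C. It was stopped with charcoal/HCl, and supernatant tritium was counted. ≥5 half-log concentrations, ≥3 experiments; maximum inhibition = 100 − fitted bottom.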

[4] = target: T3, Fatty-acid amide hydrolase 1 (Mus musculus) (UniProt O08914); test: Inhibition of B6CBAF1/J mouse brain FAAH using [3H]AEA as substrate after 10 mins in presence of N-(3-Methylpyridin-2-yl)-2-(4-((2-(trifluoromethyl)pyridin-4-yl)amino)phenyl)propanamide by Dixon plot analysis
T3 sequence (whole entry): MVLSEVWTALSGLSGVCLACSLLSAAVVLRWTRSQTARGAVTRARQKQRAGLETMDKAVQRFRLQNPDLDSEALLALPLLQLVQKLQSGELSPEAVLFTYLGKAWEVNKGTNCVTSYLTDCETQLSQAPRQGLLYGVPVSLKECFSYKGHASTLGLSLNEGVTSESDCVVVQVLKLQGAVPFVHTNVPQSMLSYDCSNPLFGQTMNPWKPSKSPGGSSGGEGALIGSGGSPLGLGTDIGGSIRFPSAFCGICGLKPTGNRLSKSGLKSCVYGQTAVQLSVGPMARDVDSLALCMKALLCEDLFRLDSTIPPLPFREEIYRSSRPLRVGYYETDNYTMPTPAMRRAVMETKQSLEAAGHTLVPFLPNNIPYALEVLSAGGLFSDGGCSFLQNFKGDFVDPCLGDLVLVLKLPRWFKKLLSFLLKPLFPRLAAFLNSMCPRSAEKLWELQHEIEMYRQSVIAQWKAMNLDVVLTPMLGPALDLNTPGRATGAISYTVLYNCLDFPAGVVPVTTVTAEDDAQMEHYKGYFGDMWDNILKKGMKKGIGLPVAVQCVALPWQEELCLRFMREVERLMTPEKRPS
Method in brief: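 Kinetic study in brain homogenate from male B6CBAF1/J mice (0.3 µg protein per assay). [3H]AEA hydrolysis ran for 10 min at 37 °C in Tris-EDTA buffer, pH 7.4, with the AEA:fatty acid-free BSA ratio held at 1:~4.5. Products were separated on charcoal and counted by scintillation. Competitive, mixed-type and non-competitive fits were compared by Akaike's criterion.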

[5] = target: T4, Prostaglandin G/H synthase 1 (Ovis aries) (UniProt P05979); test: Inhibition of recombinant ovine COX1 at 100 uM using arachidonic acid as substrate after 5 mins
T4 sequence (whole entry): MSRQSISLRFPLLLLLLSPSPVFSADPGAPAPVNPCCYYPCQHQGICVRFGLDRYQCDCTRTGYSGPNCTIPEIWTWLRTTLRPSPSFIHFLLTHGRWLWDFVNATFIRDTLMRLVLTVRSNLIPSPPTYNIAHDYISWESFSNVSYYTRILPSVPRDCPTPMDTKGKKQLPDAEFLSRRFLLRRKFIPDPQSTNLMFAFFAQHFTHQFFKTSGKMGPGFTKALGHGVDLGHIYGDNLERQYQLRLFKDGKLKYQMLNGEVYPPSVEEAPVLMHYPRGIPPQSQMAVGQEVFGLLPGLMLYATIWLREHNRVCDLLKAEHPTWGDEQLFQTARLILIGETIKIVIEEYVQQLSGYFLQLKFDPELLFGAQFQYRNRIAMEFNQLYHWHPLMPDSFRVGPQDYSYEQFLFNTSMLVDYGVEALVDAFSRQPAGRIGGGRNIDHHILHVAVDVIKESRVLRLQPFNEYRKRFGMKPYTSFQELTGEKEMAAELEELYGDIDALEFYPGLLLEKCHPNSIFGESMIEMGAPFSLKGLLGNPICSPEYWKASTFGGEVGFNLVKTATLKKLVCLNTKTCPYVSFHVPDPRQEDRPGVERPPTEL
Method in brief: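 Oxygen-electrode assay at room temperature in 0.1 M Tris-HCl, pH 7.4, with 1 µM haematin, 2 mM phenol, 5 mM EDTA and 10 µM (final) arachidonic acid or 2-AG. Compound in EtOH was added and a 5 min baseline recorded. The reaction was started with ovine COX-1 or human recombinant COX-2 (200 U), and oxygen consumption was read in 10 s blocks. Means ± SEM, n = 3-4.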

[6] = target: T1, Fatty-acid amide hydrolase 1; test: Noncompetitive inhibition of rat brain FAAH using [3H]AEA as substrate after 10 mins by Dixon plot analysis; method in brief: as §1

Structure (SMILES) | Ki [1] [µM] | IC50 [2] [µM] | inhibition [3] | inhibition [4] | inhibition [5] | Ki [6] [µM]
Cc1cccnc1NC(=O)C(C)c1ccc(Nc2ccnc(C(F)(F)F)c2)cc1 (stereo unspecified) | 0.39 | 1.9 to 9.4 |  |  |  | 
CC(C(=O)Nc1ncccc1Cl)c1ccc(Nc2ccnc(C(F)(F)F)c2)cc1 (stereo unspecified) |  |  | Active | Active | Active | 0.11
